Assay results collected from several papers.
Lines come from different studies, so protocols differ.
Target: Dual specificity mitogen-activated protein kinase kinase 3 (MAP2K3, Homo sapiens, UniProt P46734)
One construct used (P46734 1-347): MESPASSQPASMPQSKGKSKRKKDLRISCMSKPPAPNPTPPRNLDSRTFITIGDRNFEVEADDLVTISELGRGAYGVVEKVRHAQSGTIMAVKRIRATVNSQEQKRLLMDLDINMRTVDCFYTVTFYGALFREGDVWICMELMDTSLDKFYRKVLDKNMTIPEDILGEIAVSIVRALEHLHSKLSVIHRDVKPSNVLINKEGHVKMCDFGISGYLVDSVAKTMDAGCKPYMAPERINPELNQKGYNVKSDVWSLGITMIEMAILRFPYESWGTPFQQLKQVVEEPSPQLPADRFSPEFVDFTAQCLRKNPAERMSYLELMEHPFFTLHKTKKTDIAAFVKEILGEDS

Structure (SMILES)	test	setting	remaining binding [%]
O=C(NCCCN1CCOCC1)c1ccc(Nc2ncc(Cl)c(-c3ccc(Cl)s3)n2)cc1	binding, competition with immobilised ligand	1 µM	51
COc1cnc(Nc2cccc(S(N)(=O)=O)c2)nc1N1CCN(c2ccccc2)C(=O)C1	binding, competition with immobilised ligand	1 µM	84
Nc1cnc(N2CCc3cc(S(=O)(=O)Nc4c(F)cc(Cl)cc4F)cc(N4CCCC4=O)c32)nc1	cell-free assay, competition with immobilised ligand	1 µM	100
O=C(NCCCN1CCOCC1)c1ccc(Nc2nccc(-c3cc4ccccc4s3)n2)cc1	binding, competition with immobilised ligand	1 µM	47
O=C(NCC1CCOCC1)c1n[nH]cc1NC(=O)c1c(F)cccc1F	binding, competition with immobilised ligand	1 µM	64
CN(C)c1ncnc(-c2ccc3nc(Nc4cc(CN5CCN(C(=O)CC(F)(F)F)CC5)ccn4)[nH]c3c2)c1Cl	cell-free assay, competition with immobilised ligand	1 µM	73
C[C@H]1CCN(c2nccc(-c3cnn4ncccc34)n2)C1	binding	1 µM	69
c1cncc(-c2cccc(Nc3nccc(NC4CCCCC4)n3)c2)c1	binding, competition with immobilised ligand	10 µM	32
CN(C)c1nccc(-c2cnc3ncccn23)n1	binding	1 µM	78
CO[C@@H](C)c1c(Nc2ccc([C@H](N(C)C(=O)C3CCS(=O)(=O)CC3)C(F)(F)F)cc2)cnc2cc(Cl)nn12	cell-free assay, competition with immobilised ligand	1 µM	93
F[C@@H]1CCN(c2nccc(-c3cnn4ncccc34)n2)C1	binding	1 µM	83
O=C(c1ccc(Nc2ncc(Cl)c(-c3cc4ccccc4s3)n2)cc1)N1CCC(N2CCCC2)CC1	binding, competition with immobilised ligand	1 µM	43
CC1=C(C#N)[C@@H](c2ccc3[nH]nc(C)c3c2)C(C#N)=C(c2ccc(Cl)cc2)N1	cell-free assay, competition with immobilised ligand	1 µM	53.5
N[C@@H]1CCN(c2nccc(-c3cnn4ncccc34)n2)C1	binding	1 µM	59
CCCOc1ccc([C@H]2[C@H](C(=O)O)[C@@H](c3ccc4c(c3)OCO4)CN2CC(=O)Nc2c(CC)cccc2CC)cc1	cell-free assay, competition with immobilised ligand	1 µM	60
CN(C)c1ncc(F)c(-c2cnn3ncccc23)n1	binding	1 µM	78
O=C(NCc1ncc(C(F)(F)F)cc1Cl)c1ccc2c(c1)C1(CCS(=O)(=O)CC1)[C@@H](C1CC1)N2S(=O)(=O)c1ccc(F)cc1	cell-free assay, competition with immobilised ligand	1 µM	73
COc1cnc(Nc2cccc(S(N)(=O)=O)c2)nc1N1CCN(c2ccccc2)CC1	binding, competition with immobilised ligand	1 µM	79
c1cnn2ncc(-c3ccnc(N4CCC45COC5)n3)c2c1	binding	1 µM	31
C=CC(=O)N1CCC(C(=O)NCC(=O)N2CCN(c3nc(-c4cnc(N)nc4C(F)F)nc(N4CCOCC4)n3)CC2)CC1	binding, competition with immobilised ligand	1 µM	59
CN(C)C(=O)Cn1cc(-c2nc([C@@](C)(c3ccc(-c4cnc(N)nc4)cc3)C3CC3)no2)cn1	cell-free assay, competition with immobilised ligand	1 µM	83
CC1CCCN1c1nccc(-c2cnn3ncccc23)n1 (stereo not shown)	binding	1 µM	84
